# In ChEMBL document CHEMBL1208782, “Synthesis and pharmacological validation of a novel series of non-steroidal FXR agonists” (Bioorg Med Chem Lett, 2010):
# Calls of active or inactive are those of the source. The rule behind the calls is not given here.
# How the values were obtained:
# Mus musculus [1] = experiment: Reduction in total plasma triglyceride level in db/db mouse at 1-25 mg/kg bid after 12 days; type: functional, organism-based
# Summary of the method: (§1)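 C57BL/KSK-mLep^db/mLep^db mice were dosed orally at 1, 5 and 25 mg/kg b.i.d. for 12 days. Total plasma triglycerides and total plasma cholesterol were measured, with cholesterol reported as mg/dl. Significance was given at p<0.05, <0.01 and <0.001 levels.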
# Mus musculus [2] = experiment: Reduction in total plasma cholesterol level in db/db mouse at 1-25 mg/kg bid after 12 days; type: functional, organism-based; summary of the method: as §1
# [3] = Plasma concentration in db/db mouse at 25 mg/kg bid after 4 hrs by LC/MS-MS analysis; type: ADME, organism-based; set-up: dose 25 mg/kg; settings: read-out: Drug uptake
# Summary of the method: (§2)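 db/db mice were dosed twice daily for 12 days. Plasma and liver concentrations were determined 4 h and 24 h after the last administration.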
# [4] = Plasma concentration in db/db mouse at 25 mg/kg bid after 24 hrs by LC/MS-MS analysis; type: ADME, organism-based; set-up: dose 25 mg/kg; settings: read-out: Drug uptake; summary of the method: as §2
# [5] = Drug level in db/db mouse liver at 25 mg/kg bid after 4 hrs by LC/MS-MS analysis; type: ADME, organism-based; set-up: dose 25 mg/kg; settings: read-out: Drug uptake; summary of the method: as §2
# [6] = Drug level in db/db mouse liver at 25 mg/kg bid after 24 hrs by LC/MS-MS analysis; type: ADME, organism-based; set-up: dose 25 mg/kg; settings: read-out: Drug uptake
# Summary of the method: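 C57BL/KSK-mLep^db/mLep^db (db/db) mice dosed orally b.i.d. for 12 days at 1, 5 or 25 mg/kg. Liver concentrations of parent compound measured 24 h after the last administration.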
# Bile acid receptor [7] = biological target: T1, Bile acid receptor (Homo sapiens, UniProt Q96RI1); experiment: Agonist activity at human GST-fused FXR LBD assessed as cofactor peptide interaction with receptor ligand binding domain by FRET assay
# T1 sequence (Q96RI1 whole entry): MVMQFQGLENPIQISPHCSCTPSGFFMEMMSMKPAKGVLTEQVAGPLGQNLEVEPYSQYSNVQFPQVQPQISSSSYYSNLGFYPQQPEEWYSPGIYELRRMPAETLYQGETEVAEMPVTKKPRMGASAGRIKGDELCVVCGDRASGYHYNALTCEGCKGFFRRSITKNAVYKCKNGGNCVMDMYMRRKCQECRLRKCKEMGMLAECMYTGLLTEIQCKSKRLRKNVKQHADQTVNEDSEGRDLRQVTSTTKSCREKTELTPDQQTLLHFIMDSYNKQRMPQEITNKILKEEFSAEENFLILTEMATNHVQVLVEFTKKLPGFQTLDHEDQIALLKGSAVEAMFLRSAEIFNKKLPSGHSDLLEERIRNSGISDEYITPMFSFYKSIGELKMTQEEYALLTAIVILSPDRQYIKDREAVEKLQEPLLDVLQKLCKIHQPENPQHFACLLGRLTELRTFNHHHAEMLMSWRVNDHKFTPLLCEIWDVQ
# [8] = biological target: T2, Bile acid receptor (Homo sapiens) (UniProt Q96RI1); experiment: Agonist activity at human GST-fused FXR LBD assessed as cofactor peptide interaction with receptor ligand binding domain by FRET assay relative to GW-4064
# T2 sequence (whole entry): T1 sequence (Q96RI1 whole entry)
# Bile acid receptor [9] = biological target: T1, Bile acid receptor; experiment: Agonist activity at human […] FXR LBD expressed in HEK293 cells coexpressing GAL4-DNA bindig domain and pFRluc by mammalian one-hybrid assay; type: functional, cell-based; settings: read-out: EC50
# [10] = biological target: T2, Bile acid receptor (Homo sapiens); experiment: Agonist activity at human […] FXR LBD expressed in HEK293 cells coexpressing GAL4-DNA bindig domain and pFRluc by mammalian one-hybrid assay relative to GW-4064; type: functional, cell-based
# Bile acid receptor [11] = biological target: T1, Bile acid receptor; experiment: Agonist activity at human full length FXR transfected in HEK293 cells coexpressing pTRexDest/pGL2promotor assessed as luciferase activity by direct reporter cellular assay; type: functional, cell-based; settings: read-out: EC50
# [12] = biological target: T2, Bile acid receptor (Homo sapiens); experiment: Agonist activity at human full length FXR transfected in HEK293 cells coexpressing pTRexDest/pGL2promotor assessed as luciferase activity by direct reporter cellular assay relative to GW-4064; type: functional, cell-based
# [13] = Plasma concentration in db/db mouse at 5 mg/kg, po after 5 mins; type: ADME, organism-based; set-up: dose 5 mg/kg, route oral; settings: read-out: Drug uptake
# Summary of the method: (§3)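 Single dose to mice, 5 mg/kg po or 1 mg/kg iv. Plasma was sampled at 5, 10, 30, 90 and 240 min. Only parent compound was measured, in ng/mL.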
# [14] = Plasma concentration in db/db mouse at 5 mg/kg, po after 10 mins; type: ADME, organism-based; set-up: dose 5 mg/kg, route oral; settings: read-out: Drug uptake; summary of the method: as §3
# [15] = Plasma concentration in db/db mouse at 5 mg/kg, po after 30 mins; type: ADME, organism-based; set-up: dose 5 mg/kg, route oral; settings: read-out: Drug uptake; summary of the method: as §3
# [16] = Plasma concentration in db/db mouse at 5 mg/kg, po after 90 mins; type: ADME, organism-based; set-up: dose 5 mg/kg, route oral; settings: read-out: Drug uptake; summary of the method: as §3
# [17] = Clearance in db/db mouse at 5 mg/kg, po; type: ADME, organism-based; set-up: dose 5 mg/kg, route oral; settings: in vivo
# Summary of the method: (§4)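 Mice received a single dose of 5 mg/kg po or 1 mg/kg iv. Plasma was sampled at 5, 10, 30, 90 and 240 min and the parent compound alone was measured (ng/mL). Clearance (mL/h/kg), Vd (mL/kg) and oral bioavailability were derived from these plasma profiles.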
# [18] = Oral bioavailability in db/db mouse at 5 mg/kg, po; type: ADME, organism-based; settings: in vivo
# Summary of the method: (§5)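 Derived from the single-dose mouse plasma time courses of parent compound, 5-240 min. Dosing was 5 mg/kg po or 1 mg/kg iv. Volume of distribution is in mL/kg, clearance in mL/h/kg, and oral bioavailability in %.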
# [19] = Plasma concentration in db/db mouse at 1 mg/kg, iv after 5 mins; type: ADME, organism-based; set-up: dose 1 mg/kg, route intravenous; settings: read-out: Drug uptake; summary of the method: as §3
# [20] = Plasma concentration in db/db mouse at 1 mg/kg, iv after 10 mins; type: ADME, organism-based; set-up: dose 1 mg/kg, route intravenous; settings: read-out: Drug uptake; summary of the method: as §3
# [21] = Plasma concentration in db/db mouse at 1 mg/kg, iv after 30 mins; type: ADME, organism-based; set-up: dose 1 mg/kg, route intravenous; settings: read-out: Drug uptake; summary of the method: as §3
# [22] = Plasma concentration in db/db mouse at 1 mg/kg, iv after 90 mins; type: ADME, organism-based; set-up: dose 1 mg/kg, route intravenous; settings: read-out: Drug uptake; summary of the method: as §3
# [23] = Plasma concentration in db/db mouse at 1 mg/kg, iv after 240 mins; type: ADME, organism-based; set-up: dose 1 mg/kg, route intravenous; settings: read-out: Drug uptake; summary of the method: as §3
# Mus musculus [24] = experiment: Volume of distribution in db/db mouse at 1 mg/kg, iv; type: ADME, organism-based; set-up: dose 1 mg/kg, route intravenous; settings: in vivo; summary of the method: as §5
# [25] = Clearance in db/db mouse at 1 mg/kg, iv; type: ADME, organism-based; set-up: dose 1 mg/kg, route intravenous; settings: in vivo; summary of the method: as §4
# Liver [26] = experiment: Drug level in db/db mouse liver measured metabolites as carboxylic acid at 5 mg/kg, po after 240 mins; type: ADME, organism-based; set-up: dose 5 mg/kg, route oral; settings: in vivo, 4 h
# Summary of the method: (§6)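 Mice got a single dose, 5 mg/kg po or 1 mg/kg iv. Liver and bile were sampled 240 min after dosing. Parent carboxylic acid, its acyl-glucuronide and its taurine amide were quantified separately, in ng/mL. Glucuronide identity was confirmed by glucuronidase digestion of bile or bile extracts, which regenerated the parent.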
# Liver [27] = experiment: Drug level in db/db mouse liver measured metabolites as glucuronide at 5 mg/kg, po after 240 mins; type: ADME, organism-based; set-up: dose 5 mg/kg, route oral; settings: in vivo, 4 h; summary of the method: as §6
# Liver [28] = experiment: Drug level in db/db mouse liver measured metabolites as taurine amide at 5 mg/kg, po after 240 mins; type: ADME, organism-based; set-up: dose 5 mg/kg, route oral; settings: in vivo, 4 h; summary of the method: as §6
# [29] = Drug level in db/db mouse bile measured metabolites as carboxylic acid at 5 mg/kg, po after 240 mins; type: ADME, organism-based; set-up: dose 5 mg/kg, route oral; settings: in vivo, 4 h
# [30] = Drug level in db/db mouse bile measured metabolites as glucuronide at 5 mg/kg, po after 240 mins; type: ADME, organism-based; set-up: dose 5 mg/kg, route oral; settings: in vivo, 4 h
# [31] = Drug level in db/db mouse bile measured metabolites as taurine amide at 5 mg/kg, po after 240 mins; type: ADME, organism-based; set-up: dose 5 mg/kg, route oral; settings: in vivo, 4 h; summary of the method: as §6
# Liver [32] = experiment: Drug level in db/db mouse liver measured metabolites as carboxylic acid at 1 mg/kg, iv after 240 mins; type: ADME, organism-based; set-up: dose 1 mg/kg, route intravenous; settings: in vivo, 4 h; summary of the method: as §6
# Liver [33] = experiment: Drug level in db/db mouse liver measured metabolites as glucuronide at 1 mg/kg, iv after 240 mins; type: ADME, organism-based; set-up: dose 1 mg/kg, route intravenous; settings: in vivo, 4 h; summary of the method: as §6
# Liver [34] = experiment: Drug level in db/db mouse liver measured metabolites as taurine amide at 1 mg/kg, iv after 240 mins; type: ADME, organism-based; set-up: dose 1 mg/kg, route intravenous; settings: in vivo, 4 h; summary of the method: as §6
# [35] = Drug level in db/db mouse bile measured metabolites as carboxylic acid at 1 mg/kg, iv after 240 mins; type: ADME, organism-based; set-up: dose 1 mg/kg, route intravenous; settings: in vivo, 4 h
# [36] = Drug level in db/db mouse bile measured metabolites as glucuronide at 1 mg/kg, iv after 240 mins; type: ADME, organism-based; set-up: dose 1 mg/kg, route intravenous; settings: in vivo, 4 h
# [37] = Drug level in db/db mouse bile measured metabolites as taurine amide at 1 mg/kg, iv after 240 mins; type: ADME, organism-based; set-up: dose 1 mg/kg, route intravenous; settings: in vivo, 4 h; summary of the method: as §6
compound,measurement,setting,value
CC[C@H]1[C@@H](O)[C@@H]2[C@H](CC[C@]3(C)[C@@H]([C@H](C)CCC(=O)O)CC[C@@H]23)[C@@]2(C)CC[C@@H](O)C[C@@H]12 [OBETICHOLIC ACID],Activity,Mus musculus [1],Active
same,Activity,Mus musculus [2],Active
same,concentration at 4 h,[3],2.12 µM
same,concentration at 24 h,[4],3.24 µM
same,concentration at 4 h,[5],13.9 µM
same,concentration at 24 h,[6],16.6 µM
CN(Cc1ccc(C(=O)NCCS(=O)(=O)O)cc1)c1ccc(OCc2c(-c3c(Cl)cccc3Cl)noc2C2CC2)nc1C(F)(F)F,EC50,Bile acid receptor [7],14 nM
same,Efficacy,[8],105%
same,EC50,Bile acid receptor [9],1420 nM
same,Efficacy,[10],57%
same,EC50,Bile acid receptor [11],925 nM
same,Efficacy,[12],49%
same,concentration at 5 min,[13],1 ng/mL
same,concentration at 10 min,[14],3 ng/mL
same,concentration at 0.5 h,[15],6 ng/mL
same,concentration at 1.5 h,[16],12 ng/mL
same,CL/F,[17],3280 mL/min/kg
same,bioavailability,[18],5.8%
same,concentration at 5 min,[19],72 ng/mL
same,concentration at 10 min,[20],59 ng/mL
same,concentration at 0.5 h,[21],3 ng/mL
same,concentration at 1.5 h,[22],19 ng/mL
same,concentration at 4 h,[23],8 ng/mL
same,Vd,Mus musculus [24],31.7 L/kg
same,clearance,[25],190 mL/min/kg
same,Drug uptake,Liver [26],6 ng/mL
same,Drug uptake,Liver [27],30 ng/mL
same,Drug uptake,Liver [28],262 ng/mL
same,Drug uptake,[29],32 ng/mL
same,Drug uptake,[30],1055 ng/mL
same,Drug uptake,[31],32442 ng/mL
same,Drug uptake,Liver [32],8 ng/mL
same,Drug uptake,Liver [33],7 ng/mL
same,Drug uptake,Liver [34],350 ng/mL
same,Drug uptake,[35],12 ng/mL
same,Drug uptake,[36],169 ng/mL
same,Drug uptake,[37],24151 ng/mL
